Source: ChEMBL document CHEMBL1212866, “Synthesis and anti-hepatitis C virus activity of novel ethyl 1H-indole-3-carboxylates in vitro” (Bioorg Med Chem, 2010)

How the values were obtained:
[1] = system: Hepatitis C virus; assay: Antiviral activity against HCV 2a infected in human Huh7.5 cells assessed inhibition of viral entry after 3 days; type: functional, Hepacivirus hominis, genotype 2a, Huh-7
How it was run: (§1)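 Naive Huh-7.5 cells infected with viral particles carrying a subgenomic HCV RNA with a firefly luciferase reporter, then plated in 96-well format with compounds present. Luciferase activity read after three days of incubation. IC50 calculated; single-point lines give % inhibition at 100 µM.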

[2] = Selectivity index, IC50 for human Huh7.5 cells to TC50 for inhibition of HCV 2a replication in human Huh7.5 cells; type: functional, Huh-7
How it was run: (§2)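 Index computed as TC50 divided by IC50. TC50 comes from the CellTiter-Blue viability assay in Huh-7.5 cells. IC50 comes from the luciferase-reporter HCV infection (entry) or replicon (replication) assay in Huh-7.5 cells, read after three days.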

[3] = Selectivity index, IC50 for human Huh7.5 cells to TC50 for inhibition of HCV 2a entry into human Huh7.5 cells; type: functional, Huh-7; how it was run: as §2
[4] = Cytotoxicity against human Huh7.5 cells by celltiter-blue viability assay; type: cell-based; details: Huh-7
How it was run: (§3)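 Huh-7.5 cells exposed to compounds, and viability estimated by CellTiter-Blue, a resazurin reagent that metabolically active cells reduce to fluorescent resorufin (excitation 579 nm, emission 584 nm). TC50 taken as the 50% cytotoxic concentration; the single-point line reflects testing at 50 µM.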

[5] = system: Hepatitis C virus; assay: Antiviral activity against HCV 2a infected in human Huh7.5 cells assessed inhibition of viral replication after 3 days by luciferase assay; type: functional, Hepacivirus hominis, genotype 2a, Huh-7
How it was run: (§4)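 Huh-7.5 cells transfected with an RNA transcript of a replicon carrying a firefly luciferase reporter, then plated in 96-well plates with compounds present. Luciferase activity measured after three days of incubation. IC50 calculated; single-point lines give % inhibition at 100 µM.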

[6] = system: Hepatitis C virus; assay: Antiviral activity against HCV 2a infected in human Huh7.5 cells assessed inhibition of viral replication at 100 uM after 3 days by luciferase assay; type: functional, Hepacivirus hominis; details: genotype 2a, Huh-7, 72 h; how it was run: as §4
[7] = system: Hepatitis C virus; assay: Antiviral activity against HCV 2a infected in human Huh7.5 cells assessed inhibition of viral entry at 100uM after 3 days; type: functional, Hepacivirus hominis; details: genotype 2a, Huh-7, 72 h; how it was run: as §1
[8] = Cytotoxicity against human Huh7.5 cells at 50 uM by celltiter-blue viability assay; type: cell-based; details: huh-7, 50 µM; how it was run: as §3

SMILES | TC50 [1] [µM] | Selectivity Index [2] | Selectivity Index [3] | IC50 [4] [µM] | TC50 [5] [µM] | inhibition at 100 µM [6] [%] | inhibition at 100 µM [7] [%] | Activity [8]
CCOC(=O)c1c(CS(=O)(=O)c2ccccc2)n(C)c2ccc(CN(C)C)cc12 | >50 | >5 | >2.6 | 10 | >50 | – | – | –
CCOC(=O)c1c(CS(=O)(=O)c2ccccc2)n(C)c2ccc(CN3CCCC3)cc12 | >50 | >16.7 | >10 | 3 | >50 | 80 | 95 | Non-toxic
CCOC(=O)c1c(CS(=O)(=O)c2ccccc2)n(C)c2ccc(CN3CCN(C)CC3)cc12 | >50 | >12.5 | >6.3 | 4 | >50 | – | – | –
CCOC(=O)c1c(CS(=O)(=O)c2ccccc2)n(C)c2ccc(CN3CCOCC3)cc12 | >50 | >12.5 | >3.6 | 4 | >50 | – | – | –
CCOC(=O)c1c(CS(=O)(=O)c2ccccc2)n(C)c2ccc(CN3CCCNCC3)cc12 | >50 | >4.2 | >2.4 | 12 | >50 | – | – | –
CCOC(=O)c1c(CS(=O)(=O)c2ccccc2)n(C)c2ccc(Cn3ccnc3)cc12 | 23 | 1.2 | 4.6 | 15 | 18 | – | – | –
CCOC(=O)c1c(C)n(C)c2ccc(CN(C)C)cc12 | >50 | >16.7 | >6.3 | 3 | >50 | – | – | –
CCOC(=O)c1c(C)n(C)c2ccc(CN3CCCC3)cc12 | >50 | >10 | >3.8 | 5 | >50 | – | – | –
CCOC(=O)c1c(CSc2ccccc2)n(C)c2cc(Br)c(O)c(CN(C)C)c12 [UMIFENOVIR] | 12 | 15 | 6 | 1 | 15 | – | – | –
